Screening data deposited in PubChem BioAssay by Sanford-Burnham Center for Chemical Genomics.
SENP8 block-1 = SENP8 protease inhibitors, primary screen, biochemical, luminescence. hit rate 1.2% among 330,000. inhibition, % at 10 µM. AID 2540, 2010. Sentrin-specific protease 8 (Homo sapiens), Q96LD8. purified SENP8, Z-RLRGG-aminoluciferin cleavage; in the data active = inhibition above about 50%
SENP1 FRET inh = human SENP1 catalytic domain inhibitors, primary screen, biochemical, FRET, uHTS; Sentrin-specific protease 1 (Homo sapiens), Q9P0U3; recombinant SENP1 catalytic domain, CyPet-SUMO1-YPet FRET cleavage; inhibition, % at 10 µM; hit rate 0.21% among 360,000; AID 624204, 2012;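 active = inhibition at least 30% at 10 µM, raw YFP signal under a set limit, fluorescence ratio 0.5 to 1.5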;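 also: 0% = enzyme with DMSO and 100% = no enzyme wells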
Target sequence (Q9P0U3 419-644 limits assumed): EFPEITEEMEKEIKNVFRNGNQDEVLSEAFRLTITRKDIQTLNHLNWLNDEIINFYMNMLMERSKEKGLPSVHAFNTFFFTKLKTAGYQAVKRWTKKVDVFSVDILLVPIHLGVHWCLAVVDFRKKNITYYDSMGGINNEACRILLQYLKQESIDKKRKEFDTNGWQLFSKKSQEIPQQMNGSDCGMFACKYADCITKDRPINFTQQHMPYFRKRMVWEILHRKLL
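Test system: human SENP1 catalytic domain; medium: Tris pH 8 buffer plus EDTA, NaCl, BME, BSA, NP40, catalase; incubation: 50 min reaction at room temperature; technique: FRET, CFP and YFP emission; controls: no-enzyme low control and enzyme-plus-DMSO high control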
SENP8 block-2 = human SENP8 protease inhibitors, primary screen, biochemical, fluorescence, Nedd8 protein substrate, uHTS. AID 602440, 2012. recombinant SENP8. hit rate 0.64% among 360,000. Sentrin-specific protease 8 (Homo sapiens), Q96LD8. inhibition, % at 20 µM; in the data active = inhibition mostly above about 40%, no sharp cut-off; inactive = mostly below about 27%
SENP6 inh = SENP6 protease inhibitors, primary screen, biochemical, luminescence, uHTS. hit rate 1.8% among 330,000. AID 2599, 2010. Sentrin-specific protease 6 (Homo sapiens), Q9GZR1. inhibition, % at 10 µM. Recombinant SENP6 catalytic domain, aminoluciferin luminescence;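 active = inhibition above about 50% at the single tested dose, limit read from the data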;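 also: plate controls were DMSO wells with enzyme for no effect and DMSO wells lacking enzyme for full effect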
Target sequence (Q9GZR1 628-1112 limits assumed): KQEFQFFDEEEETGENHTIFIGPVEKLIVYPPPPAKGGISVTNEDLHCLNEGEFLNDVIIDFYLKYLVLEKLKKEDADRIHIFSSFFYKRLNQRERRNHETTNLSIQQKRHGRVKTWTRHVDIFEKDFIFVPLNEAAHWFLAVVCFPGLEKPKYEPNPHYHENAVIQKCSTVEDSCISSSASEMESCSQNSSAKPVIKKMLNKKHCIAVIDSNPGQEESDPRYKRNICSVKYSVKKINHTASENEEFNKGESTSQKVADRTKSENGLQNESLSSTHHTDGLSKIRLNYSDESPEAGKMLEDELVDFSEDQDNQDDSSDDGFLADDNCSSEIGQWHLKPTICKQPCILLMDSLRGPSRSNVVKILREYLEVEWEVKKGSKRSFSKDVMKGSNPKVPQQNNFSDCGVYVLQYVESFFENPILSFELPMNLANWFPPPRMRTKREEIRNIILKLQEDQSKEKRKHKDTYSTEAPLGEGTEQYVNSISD
SENP7 block = SENP7 protease inhibitors, primary screen, biochemical, luminescence, uHTS. AID 434973, 2010. inhibition, % at 5 µM. Sentrin-specific protease 7 (Homo sapiens), Q9BQF6. recombinant SENP7, Z-RLRGG-aminoluciferin luminescence, 40 min. hit rate 1.5% among 330,000;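 active = inhibition above about 50% at the single test dose, limit read from the data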;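 also: plate controls were DMSO with enzyme for no effect and no enzyme buffer wells for full effect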
SENP8 confirm = SENP8 protease inhibitors, retest, confirmation, biochemical, luminescence, single concentration; shares compounds with SENP7 block; Recombinant SENP8, Z-RLRGG-aminoluciferin luminescence, 60 min; inhibition, % at 12.5 µM; hit rate 40% among 6,200; AID 488912, 2010;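 active = mean inhibition across replicates above about 50%, limit read from the data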
SENP6 conf = SENP6 protease inhibitors, confirmation, biochemical, luminescence, single concentration; hit rate 58% among 6,200; inhibition, % at 12.5 µM; recombinant SENP6, Z-RLRGG-aminoluciferin luminescence; shares compounds with SENP7 block
SENP7 confirm = SENP7 protease inhibitors, retest, confirmation, biochemical, luminescence, single concentration | inhibition, % at 12.5 µM | shares compounds with SENP7 block | AID 488917, 2010 | hit rate 69% among 6,200 | recombinant SENP7, Z-RLRGG-aminoluciferin luminescence, 40 min
Casp3 SENP sel = caspase-3 protease inhibitors, confirmation, selectivity assay for SENP inhibitor project, biochemical, single concentration. shares compounds with SENP7 block. purified caspase-3, Z-DEVD-aminoluciferin luminescence, 60 min. inhibition, % at 12.5 µM. hit rate 60% among 6,200. AID 488918, 2010;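 active = mean inhibition above about 50%, limit read from the data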;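 also: plate controls were enzyme with DMSO for no effect and wells without caspase-3 for full effect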
Luc interf = luminescence interference (SENP counter-screen); shares compounds with SENP7 block; inhibition, % at 12.5 µM; hit rate 39% among 6,200; Pre-incubated SENP8/Z-RLRGG-aminoluciferin, luciferase luminescence interference; AID 488919;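 active = mean inhibition above about 50% when retested at one dose, limit read from the data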;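 also: plate controls were DMSO wells with completed reaction for no effect and substrate without enzyme for full effect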
Numbers without * were called inactive; i = inactive; / = no result given; ! = not confirmed by another sample. This is a sample that favours compounds with a hit; in the whole collection about 2.5% have one here.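 The calls were made as follows, unless noted: active = mean inhibition above about 50% in the one-dose retest (limit read from the data); inactive = the rest.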

SMILES	SENP8 block-1	SENP1 FRET inh	SENP8 block-2	SENP6 inh	SENP7 block	SENP8 confirm	SENP6 conf	SENP7 confirm	Casp3 SENP sel	Luc interf
CCOc1cccc(C(=O)Nc2nnc(-c3ccco3)s2)c1	60.3*	-8.7	-485.5	67.7*	73.1*	19.9	17.4	23.2	27.8	6.3
CN(C)c1ccc(C(=O)/C=C/c2ccccc2)cc1	63.1*	19.6	8.7	84.1*	78.9*	26.7	17.3	56.5*	29.7	45.4
Cc1nc(C)c(C(=O)N2CCCC(C(=O)c3ccc(Cl)cc3C)C2)s1 (stereo not given)	1.1	0.8	6.2	4.3	1.0	/	/	/	/	/
Cc1cc(C)cc(C(=O)NC(CC(N)=O)c2ccc(N3CCCCCC3)c([N+](=O)[O-])c2)c1 (stereo not given)	-3.9	3.0	22.3	-5.1	1.6	/	/	/	/	/
N/C(=N\OC(=O)c1ccc(Cl)c(Cl)c1)c1cccnc1	23.9	1.4	17.0	67.0*	64.2*	17.0	21.7	30.7	31.3	15.2
Cc1ccc(C)c(N2CC(C(=O)O)CC2=O)c1 (stereo not given)	6.0	1.4	21.9	6.7	15.0	/	/	/	/	/
CCc1ccc2oc(-c3ccc(OC)cc3)cc(=Nc3c(C)n(C)n(-c4ccccc4)c3=O)c2c1	84.5*	-1.5	-447.7	96.6*	98.7*	22.9	20.0	15.6	48.2	19.8
C/C(=N\NC(=O)c1n[nH]c2c1CCC2)c1cccs1	82.3*	3.7	26.8	86.9*	86.6*	12.8	4.6	-7.8	9.5	0.6
O=C(Nc1ccncc1)c1cc2ccccc2cc1O	95.8*	-14.3	-5.9	99.2*	93.4*	84.6*	99.0*	102.5*	97.3*	45.4
COc1ccc(C(C(=O)Nc2ccc(F)cc2)N2CCN(CC(=O)N3CCCC3)CC2)cc1 (stereo not given)	/	3.5	17.4	/	/	/	/	/	/	/
COC(=O)c1ccc(NC(=O)Nc2ccc(F)cc2F)cc1	64.4*	-2.5	4.5	81.5*	87.7*	12.2	12.1	76.6*	72.3*	5.8
O=C(Nc1ccccc1Cl)c1cc(C2CCCN(C(=O)c3cccc(O)c3)C2)on1 (stereo not given)	/	0.4	9.8	/	/	/	/	/	/	/
O=C(Nc1cc([N+](=O)[O-])ccc1O)c1cccc(C(=O)Nc2cc([N+](=O)[O-])ccc2O)c1	/	1.1	-14.6	/	/	/	/	/	/	/
Cc1ccc(/C=C2\OC(=O)c3ccccc32)cc1	55.9*	-21.7	-189.6	67.9*	86.4*	0.2	15.0	24.7	30.5	11.3
Cc1cc(N/N=C/c2ccccc2Br)nc2ccccc12	-17.2	-2.4	-97.7	-1.1	-8.7	/	/	/	/	/
COc1ccc(NC(=O)c2cc([N+](=O)[O-])ccc2O)cc1	95.5*	2.5	29.0	99.6*	99.7*	-24.9	101.3*	104.2*	100.1*	100.1*
Cc1ccc(-c2cnc3ccccc3n2)cc1C	95.1*	1.9	-49.3	94.0*	98.2*	96.7*	99.5*	103.0*	96.5*	48.0
O=C(Nc1ccccc1)Nc1ccc(F)cc1F	43.9	1.0	29.2	66.7*	69.6*	59.4*	56.2*	82.1*	67.3*	45.0
Cc1ccc(-c2nc(-c3ccncc3)no2)cc1Cl	23.4	-1.4	11.9	29.9	54.8*	22.7	20.2	34.7	38.6	10.8
Cc1ccc(-c2cc(C(=O)N/N=C/c3ccccc3O)n[nH]2)o1	48.9	-39.2	6.1	66.6*	51.8*	-0.8	-2.9	85.9*	53.2*	29.9
N#Cc1c(/N=C/c2cccs2)sc2c1CCCCC2	92.4*	-1.4	27.6	75.6*	97.1*	91.1*	93.8*	95.6*	87.4*	48.4
Cc1ccc(Oc2ccc(-c3nc(N)nc(N)n3)cc2)cc1C	3.9	1.6	-1.0	-9.8	8.5	/	/	/	/	/
NC(=O)c1ccc(-c2noc(-c3ccccc3F)n2)cc1	66.2*	2.2	16.2	74.0*	77.0*	36.1	63.0*	76.8*	69.1*	19.8
COC(=O)c1ccc(-c2ccc(Cl)cc2)nc1C	57.5*	-0.1	15.9	76.1*	76.0*	20.8	63.7*	90.3*	51.9*	30.5
Cc1ccc(S(=O)(=O)N2C[C@H]3C(=O)C[C@@H](c4ccccc4)N(S(=O)(=O)c4ccc(Br)cc4)[C@H]3C[C@H]2c2ccccc2)cc1	/	3.5	6.6	/	/	/	/	/	/	/
SMILES	SENP8 block-1	SENP1 FRET inh	SENP8 block-2	SENP6 inh	SENP7 block	SENP8 confirm	SENP6 conf	SENP7 confirm	Casp3 SENP sel	Luc interf
COc1nc(-c2ccccc2)ccc1-c1noc(-c2ccccc2F)n1	-3.1	-4.2	-216.6	1.2	26.0	/	/	/	/	/
c1ccc(COc2ccc(-c3csnn3)cc2)cc1	41.2	3.5	25.1	66.5*	73.0*	6.5	13.6	24.2	21.1	7.1
COc1cccc(-c2c(C#N)c(N)nc3c2c(C)nn3-c2ccccc2)c1O	-8.3	26.6	-248.7	-39.5	-14.0	/	/	/	/	/
COc1ccc(-c2nc3ccc(C)cn3c2NCc2ccc3c(c2)OCO3)cc1	-11.7	-11.7	-351.3	-1.6	-4.4	/	/	/	/	/
Fc1cccc(NC(=S)N2CCc3ccccc32)c1	9.7	3.6	5.8	56.9*	2.2	11.7	2.1	10.1	3.4	16.9
COCCNC(=O)C1(C)CCCN(Cc2ccc3ccccc3c2Br)C1 (stereo not given)	/	2.8	6.3	/	/	/	/	/	/	/
Cc1ccc(C(=O)Nc2ccsc2C(=O)O)cc1	91.6*	-0.3	14.6	93.6*	93.6*	1.4	96.8*	102.0*	97.7*	95.6*
Cc1nc(-c2ccccc2O)n(-c2ccccc2)n1	-0.6	1.6	-1.1	-12.5	1.7	/	/	/	/	/
Cc1ccc(S(C)(=O)=N/C=C2\C(=O)c3sccc3N(C)S2(=O)=O)cc1 (stereo not given)	-8.2	-6.0	-98.5	-21.5	-2.9	/	/	/	/	/
CNc1nc(N2CCc3ccccc32)ncc1F	79.5*	1.1	-7.7	86.3*	4.5	85.0*	86.3*	98.3*	83.1*	86.7*
